Experimental findings from ChEMBL document CHEMBL2407049, “Cyclopeptide alkaloids: stereochemistry and synthesis of the precursors of discarines C and D and myrianthine A” (2013) are described below.

In assay [1] the test system is Candida tropicalis. The assay is described as follows: Antifungal activity against Candida tropicalis ATCC 750 assessed as concentration required to inhibit fungal growth after 24 hrs by TLC assay. The assay is classed as functional. In a few lines: (§1)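 Direct TLC bioautography: compound amounts from 50 to 1.56 μg applied to precoated TLC plates, overlaid with Mueller Hinton or Sabouraud agar inoculated with microorganism suspension (10⁵ cfu mL⁻¹). Plates incubated 24 h at 37 °C, then stained with aqueous 2,3,5-triphenyltetrazolium chloride (1 mg mL⁻¹). The lowest amount giving an inhibition zone was recorded; <50 μg counted active. Triplicate.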

In assay [2] the test system is Saccharomyces cerevisiae. Nature of the assay: Antifungal activity against Saccharomyces cerevisiae ATCC 2601 assessed as concentration required to inhibit fungal growth after 24 hrs by TLC assay. The assay is classed as functional. The gist of the method: as §1
Assay [3] has as its system Staphylococcus epidermidis. The assay is described as follows: Antibacterial activity against Staphylococcus epidermidis ATCC 12228 assessed as concentration required to inhibit bacterial growth after 24 hrs by TLC assay. Type of assay: functional. The gist of the method:
as §1

For assay [4], the system named is Staphylococcus epidermidis. The assay is described as follows: Antibacterial activity against Staphylococcus epidermidis ATCC 12228 assessed as growth inhibition at 50 to 1.56 ug after 24 hrs by TLC assay. Type of assay: functional. The gist of the method:
as §1

Assay [5] is described as follows: Antibacterial activity against Salmonella Setubal ATCC 19196 assessed as concentration required to inhibit bacterial growth after 24 hrs by TLC assay. The assay is classed as functional, Salmonella enterica subsp. enterica serovar Setubal. The gist of the method:
as §1

The subject of assay [6] is Kocuria rhizophila. The assay is described as follows: Antibacterial activity against Micrococcus luteus ATCC 9341 assessed as growth inhibition at 50 to 1.56 ug after 24 hrs by TLC assay. The assay is classed as functional. The gist of the method: as §1
The nature of assay [7]: (§2) Antibacterial activity against Salmonella Setubal ATCC 19196 assessed as growth inhibition at 50 to 1.56 ug after 24 hrs by TLC assay. The assay is classed as functional, Salmonella enterica subsp. enterica serovar Setubal. The gist of the method:
as §1

The test system of assay [8] is Kocuria rhizophila. The assay is described as follows: Antibacterial activity against Micrococcus luteus ATCC 9341 assessed as concentration required to inhibit bacterial growth after 24 hrs by TLC assay. Type of assay: functional. In a few lines: as §1
For assay [9], the system named is Escherichia coli. The assay is described as follows: Antibacterial activity against Escherichia coli ATCC 11103 assessed as concentration required to inhibit bacterial growth after 24 hrs by TLC assay. Type of assay: functional. The gist of the method: as §1
Assay [10] has as its system Escherichia coli. Nature of the assay: Antibacterial activity against Escherichia coli ATCC 11103 assessed as growth inhibition at 50 to 1.56 ug after 24 hrs by TLC assay. Type of assay: functional. In a few lines: as §1
Assay [11] has as its system Cryptococcus neoformans. The assay is described as follows: Antifungal activity against Cryptococcus neoformans ATCC 28952 assessed as concentration required to inhibit fungal growth after 24 hrs by TLC assay. Type of assay: functional. The gist of the method: as §1
In assay [12] the test system is Staphylococcus aureus. The assay is described as follows: Antibacterial activity against Staphylococcus aureus ATCC 6538p assessed as growth inhibition at 50 to 1.56 ug after 24 hrs by TLC assay. Type of assay: functional. The gist of the method: as §1
Assay [13] has as its system Klebsiella pneumoniae. The assay is described as follows: Antibacterial activity against Klebsiella pneumoniae ATCC 10031 assessed as growth inhibition at 50 to 1.56 ug after 24 hrs by TLC assay. Type of assay: functional. In a few lines:
as §1

In assay [14] the test system is Klebsiella pneumoniae. The assay is described as follows: Antibacterial activity against Klebsiella pneumoniae ATCC 10031 assessed as concentration required to inhibit bacterial growth after 24 hrs by TLC assay. The assay is classed as functional. The gist of the method:
as §1

The test system of assay [15] is Candida albicans. Nature of the assay: Antifungal activity against Candida albicans ATCC 10231 assessed as concentration required to inhibit fungal growth after 24 hrs by TLC assay. The assay is classed as functional. In a few lines:
as §1

Assay [16] relates to Candida dubliniensis. Nature of the assay: Antifungal activity against Candida dubliniensis SM 26 clinical isolate assessed as concentration required to inhibit fungal growth after 24 hrs by TLC assay. The assay is classed as functional. The gist of the method:
as §1

Assay [17] deals with Staphylococcus aureus. Nature of the assay: Antibacterial activity against Staphylococcus aureus ATCC 6538p assessed as concentration required to inhibit bacterial growth after 24 hrs by TLC assay. Type of assay: functional. The gist of the method:
as §1

Assay [18] has as its system Salmonella enterica subsp. enterica serovar Setubal. The description is as §2. The assay is classed as functional. The gist of the method: as §1

The source made the active and inactive calls. The rule behind the calls is not given here.

Consider `CC[C@H](C)[C@H](NC(=O)[C@@H](NC(=O)[C@H](CC(C)C)N(C)C)[C@@H](Oc1ccc(C=O)cc1)c1ccccc1)C(=O)OC`, for which the Activity in [1], in [2], in assay [3], in [4], in assay [5] and in assay [6] was below 50 µg each time. In addition, the Activity in assay [7], in assay [8], in assay [9], in assay [10], in [11] and in [12] was below 50 µg throughout. The Activity in assay [13], in assay [14], in assay [15], in assay [16] and in [17] was below 50 µg each time.

Consider `CC[C@H](C)[C@H](NC(=O)[C@H](NC(=O)[C@H](CC(C)C)N(C)C)[C@H](Oc1ccc(C=O)cc1)c1ccccc1)C(=O)OC`, for which the Activity in [1], in assay [2], in assay [3], in assay [5], in assay [8] and in assay [9] was below 50 µg each time. In addition, the Activity in assay [11], in [14], in assay [15], in assay [16] and in [17] was below 50 µg throughout. For the same compound, the “growth inhibition (GI)” value in assay [4], in assay [6], in assay [18], in assay [10], in assay [12] and in assay [13] was “inactive” throughout.

Take `COC(=O)[C@H](Cc1ccccc1)NC(=O)[C@@H](NC(=O)[C@H](CC(C)C)N(C)C)[C@@H](Oc1ccc(C=O)cc1)c1ccccc1` (mixture of isomers): the Activity in assay [1], in [2], in assay [3], in [4], in assay [5] and in [6] was below 50 µg each time. Also, the Activity in [7], in assay [8], in [9], in [10], in assay [11] and in [12] was below 50 µg throughout. In addition, the Activity in assay [13], in [14], in assay [15], in assay [16] and in assay [17] was below 50 µg each time.

`COC(=O)[C@H](Cc1ccccc1)NC(=O)[C@H](NC(=O)[C@H](CC(C)C)N(C)C)[C@H](Oc1ccc(C=O)cc1)c1ccccc1` (mixture of isomers): the Activity in assay [1], in [2], in assay [3], in assay [5], in assay [8] and in assay [9] was below 50 µg in each case. Moreover, the Activity in assay [11], in assay [14], in [15], in [16] and in assay [17] was below 50 µg in each case. Besides, the “growth inhibition (GI)” value in assay [4], in [6], in [18], in [10], in assay [12] and in [13] was “inactive” in each case.
